Consider 17 compounds from ChEMBL document CHEMBL1148326, “Chemometric studies on the bactericidal activity of quinolones via an extended VolSurf approach” (2004).

Format in all cases: functional
Test [1] concerns Staphylococcus aureus. The experiment in a line: Antibacterial activity was evaluated against Staphylococcus aureus. In a few lines:
(§1)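 MIC against aerobic bacteria, measured at Bayer AG, by standard agar dilution or broth microdilution per NCCLS M7-A5 guidelines. MIC taken as lowest concentration visibly inhibiting growth after in vitro incubation, read when untreated culture growth becomes visible; expressed as log 1/C.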

Test [2] concerns Pseudomonas aeruginosa. The experiment in a line: Antibacterial activity was evaluated against Pseudomonas aeruginosa. In a few lines:
as §1

Test [3] deals with Escherichia coli. The test is described as follows: Antibacterial activity was evaluated against Escherichia coli. An outline of the steps:
as §1

Test [4] deals with Enterococcus faecalis. The experiment in a line: Antibacterial activity evaluated against Enterococcus faecalis. In a few lines: as §1
Test [5] relates to Enterococcus faecalis. The experiment in a line: Antibacterial activity was evaluated against Enterococcus faecalis. An outline of the steps: as §1

Regarding `CC(C)(C)N1CCN(c2cc3c(cc2F)c(=O)c(C(=O)O)cn3C2CC2)CC1`, the “Log 1/C” value in test [1] is listed as 6.19; in test [2], 5.29; in test [3], 7.1; in test [4], 5.89.

Consider `O=C(O)c1cn(C2CC2)c2cc(N3C(=O)C=CC3=O)c(F)cc2c1=O`, for which the “Log 1/C” value in test [1], in test [2], in test [3] and in test [4] was 3.43 throughout.

As for `O=C(O)c1cn(C2CC2)c2c(Cl)c(N3C[C@H]4CCCN[C@H]4C3)c(F)cc2c1=O`, the “Log 1/C” value came to 6.85 in test [1], 5.65 in test [2], 7.47 in test [3] and 6.85 in test [4].

As for `CC(C)(C)n1cc(C(=O)O)c(=O)c2cc(F)c(N3CCNCC3)cc21`, the “Log 1/C” value was 6.44 in test [1], 6.14 in test [2], 7.06 in test [3] and 6.44 in test [4].

As for `O=C(O)c1cn(C2CC2)c2cc(N3C[C@@H]4CCCN[C@@H]4C3)c(F)cc2c1=O`, the “Log 1/C” value in test [1] was 7.12; in test [2] it was 5.92; in test [3], 7.12; in test [4], 6.21.

`O=C(O)c1cn(C2CC2)c2c(F)c(N3C[C@H]4CCCN[C@H]4C3)c(F)cc2c1=O`: the “Log 1/C” value in test [1] is reported as 6.84; in test [2] it was 5.63; in test [3], 7.45; in test [4] it was 6.53.

`O=C(O)c1cn(-c2ccc(F)cc2F)c2nc(N3C[C@@H]4CCCN[C@@H]4C3)c(F)cc2c1=O`: the “Log 1/C” value in test [1] amounted to 6.59; in test [2], 5.09; in test [3], 7.5; in test [4], 6.

`C[C@@]12CN(c3c(F)cc4c(=O)c(C(=O)O)cn(C5C[C@@H]5F)c4c3F)C[C@@H]1CCCN2` (stereo partly drawn): the “Log 1/C” value in test [1] is listed as 7.16; in test [5], 6.86; in test [2], 6.25; in test [3], 7.46.

Take `CNn1cc(C(=O)O)c(=O)c2cc(F)c(N3CCN(C)CC3)cc21` [AMIFLOXACIN]: the “Log 1/C” value in test [1] was determined as 5.52; in test [2] it was 5.83; in test [3], 6.75; in test [4], 4.92.

Regarding `O=C(O)c1cn(C2CC2)c2cc(N3CCNCC3)c(F)cc2c1=O` [CIPROFLOXACIN], the “Log 1/C” value in test [1] amounted to 6.16; in test [2], 6.77; in test [3], 7.66; in test [4], 6.16.

As to `C[C@H]1COc2c(N3CCN(C)CC3)c(F)cc3c(=O)c(C(=O)O)cn1c23.C[C@H]1COc2c(N3CCN(C)CC3)c(F)cc3c(=O)c(C(=O)O)cn1c23.O` [LEVOFLOXACIN], the “Log 1/C” value was determined as 6.5 in test [1], 6.2 in test [2], 7.41 in test [3] and 6.2 in test [4].

Regarding `CCn1cc(C(=O)O)c(=O)c2cc(F)c(N3CCNC(C)C3)c(F)c21` (stereo not drawn) [LOMEFLOXACIN], the “Log 1/C” value in test [1] came to 5.85; in test [2], 5.85; in test [3], 7.07; in test [4] it was 5.24.

Consider `COc1c(N2C[C@@H]3CCCN[C@@H]3C2)c(F)cc2c(=O)c(C(=O)O)cn(C3CC3)c12` [MOXIFLOXACIN], for which the “Log 1/C” value in test [1] came to 7.16; in test [5] it was 6.55; in test [2], 5.64; in test [3] it was 7.46.

As to `CCn1cc(C(=O)O)c(=O)c2cc(F)c(N3CCNCC3)cc21` [NORFLOXACIN], the “Log 1/C” value in test [1] is 5.55; in test [2] it was 5.85; in test [3], 6.76; in test [4], 5.55.

Take `CCn1cc(C(=O)O)c(=O)c2cc(F)c(N3CCN(C)CC3)cc21` [PEFLOXACIN]: the “Log 1/C” value in test [1] is listed as 6.12; in test [2] it was 5.82; in test [3], 7.05; in test [4], 5.52.

As for `N[C@@H]1CN(c2c(F)cc3c(=O)c(C(=O)O)cn([C@@H]4C[C@@H]4F)c3c2Cl)CC12CC2` [SITAFLOXACIN ANHYDROUS], the “Log 1/C” value in test [1] was found to be 7.74; in test [2], 6.84; in test [3], 8.04; in test [4], 7.45.

`C[C@@H]1CN(c2c(F)c(N)c3c(=O)c(C(=O)O)cn(C4CC4)c3c2F)C[C@H](C)N1` [SPARFLOXACIN]: the “Log 1/C” value in test [1] is 6.8; in test [2] it was 5.59; in test [3], 7.42; in test [4] it was 6.2.
